The target in the experiment is GPC3 (Homo sapiens, UniProt P51654). The format is cell-based. The following applies: Hep3B cells, 5 µM peptide, confocal microscopy. In a few lines:
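Hep3B cells were seeded at ~70% confluence in EMEM with 10% FBS and no antibiotics. They were transfected with 5 nmol of each of three GPC3 siRNAs or a negative-control siRNA using a lipofection reagent. Knockdown was confirmed by anti-GPC3 Western blot with GAPDH as loading control. Cells were methanol-fixed and stained with 5 µM IRDye800-labelled peptide for 5 min at RT, plus anti-GPC3 and AF488 secondary. Intensities were quantified from confocal images.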

GPC3, sequence (P51654 25-580): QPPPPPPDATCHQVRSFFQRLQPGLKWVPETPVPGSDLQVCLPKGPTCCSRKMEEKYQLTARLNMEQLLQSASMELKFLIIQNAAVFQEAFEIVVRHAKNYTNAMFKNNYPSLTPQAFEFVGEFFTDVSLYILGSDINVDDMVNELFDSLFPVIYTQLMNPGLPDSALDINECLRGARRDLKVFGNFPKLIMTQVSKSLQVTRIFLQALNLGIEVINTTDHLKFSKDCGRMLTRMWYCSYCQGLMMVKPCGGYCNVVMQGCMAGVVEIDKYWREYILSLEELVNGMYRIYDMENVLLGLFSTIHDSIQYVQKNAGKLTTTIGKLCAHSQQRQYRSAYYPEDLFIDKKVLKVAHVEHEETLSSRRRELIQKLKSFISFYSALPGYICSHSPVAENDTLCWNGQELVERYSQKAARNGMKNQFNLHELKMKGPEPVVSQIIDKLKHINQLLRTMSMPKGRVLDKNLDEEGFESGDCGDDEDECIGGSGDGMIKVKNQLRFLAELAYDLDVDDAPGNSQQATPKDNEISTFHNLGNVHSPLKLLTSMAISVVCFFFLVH

As to FEAEHNLALQTL [FEA*-IRDye800], the “difference in fluorescence intensity siCL versus siGPC3 cells, all 3 siRNAs” value was “non-significant difference”.

The values above are taken from PMC9007039 (Journal of medicinal chemistry, 2021).
